The list is not random: actives were taken first. Their share in the collection is about 2.4%.
HIV Env fusion – inhibitors of HIV Env-mediated cell fusion; HeLa-JRFL Env/CEM21 cell fusion, luciferase; inhibition, % at 12.3 µM; hit rate 1.1% among 360,000; AID 651610;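 active = mean replicate inhibition score of at least 50 and every replicate individually at or above 50; inconclusive = only one of the two criteria met; inactive = mean below 50 and not all replicates reaching 50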
Rtt109 Vps75 – blocks Candida albicans Rtt109/Vps75 acetyltransferase activity; purified Rtt109/Vps75, ThioGlo CoA-SH fluorescence, 4 h; AID 540336; Q5AAJ8; hit rate 0.16% among 330,000; inhibition, % at 34.9 µM;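 active = inhibition of at least 50% in every replicate; inconclusive = best replicate reaches 50% inhibition but some replicates fall short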
Target sequence (Q5AAJ8 whole entry, looked up): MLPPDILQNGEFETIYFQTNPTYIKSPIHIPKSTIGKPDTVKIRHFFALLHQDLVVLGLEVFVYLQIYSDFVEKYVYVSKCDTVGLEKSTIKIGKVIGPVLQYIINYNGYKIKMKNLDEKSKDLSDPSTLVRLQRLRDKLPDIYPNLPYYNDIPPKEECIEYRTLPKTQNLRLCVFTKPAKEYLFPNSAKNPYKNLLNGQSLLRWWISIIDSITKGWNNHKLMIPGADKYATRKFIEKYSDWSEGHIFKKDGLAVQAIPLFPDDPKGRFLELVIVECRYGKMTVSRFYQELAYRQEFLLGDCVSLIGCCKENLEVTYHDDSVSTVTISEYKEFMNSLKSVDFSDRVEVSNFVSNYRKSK
dFosB activator – activators of mouse delta FosB homodimer | purified delta FosB, TAMRA-CDK5 oligo fluorescence polarization; percent of positive-control signal above neutral wells | activation, % at 25 µM | hit rate 0.99% among 340,000 | AID 493131;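 active = mean activation above about 17%, with every replicate also reaching it, limit read from the data, passing the limit was not always enough; inconclusive = only one of the two conditions met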
Target sequence (P13346 whole entry, looked up): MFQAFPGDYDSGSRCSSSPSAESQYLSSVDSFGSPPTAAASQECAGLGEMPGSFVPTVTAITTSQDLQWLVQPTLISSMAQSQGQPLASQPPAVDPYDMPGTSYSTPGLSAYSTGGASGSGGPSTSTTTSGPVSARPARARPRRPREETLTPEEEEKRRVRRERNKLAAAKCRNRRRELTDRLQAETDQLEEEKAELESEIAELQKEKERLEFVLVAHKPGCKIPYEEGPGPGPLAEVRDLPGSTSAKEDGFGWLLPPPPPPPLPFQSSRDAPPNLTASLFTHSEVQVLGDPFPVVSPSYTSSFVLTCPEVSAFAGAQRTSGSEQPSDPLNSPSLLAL
Cneo AK release – Cryptococcus neoformans lysis via adenylate kinase release; hit rate 0.2% among 360,000; AID 651654; lysis activity, % at 15 µM; C. neoformans lysis, adenylate kinase release luminescence, 4 h; normalised: neutral wells 0, clomiphene wells 100;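 active = mean lysis activity across replicates of at least 80%, whatever share of replicates individually reach that level; inactive = mean lysis activity below 80%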
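Test system: log-phase Cryptococcus neoformans yeast cells. Input: 5 × 10^6 yeast cells/mL. Medium: fresh YPD growth medium. Doses: single dose. Incubation: static 4 h at 37 °C with compound, 1 h detection. Measured by: luminescent adenylate kinase detection reagent. Read-out: signal increase indicating cell lysis. Benchmarks: Clomiphene.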
miR122 inh – inhibitors of miR-122 in Huh7 cells | activation (reporter increase), % at 12.5 µM | Huh7 miR-122 Renilla luciferase sensor, 48 h; neutral wells = 0, positive control = 100 | hit rate 0.3% among 340,000;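 active = mean replicate activation score at least 90 and every replicate individually at or above 90; inconclusive = only one of the two criteria met; inactive = neither criterion met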;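 also: higher luciferase means less miR-122 activity so hits act as miR-122 inhibitors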
GSIS activator – primary screen for activators of insulin secretion dependent on glucose, INS-1E cells, GLuc reporter luminescence. INS-1E GLuc reporter insulin secretion, 2-3 h. activation, % at 16.6 µM. hit rate 0.61% among 370,000;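 active = lowest replicate activation of at least 40%, so every replicate reaches that level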
Numbers stand for hits; – = inactive; ? = inconclusive; · = not tested or not shown; [ ] = another dose, or the depositor's remark.

SMILES	HIV Env fusion	Rtt109 Vps75	dFosB activator	Cneo AK release	miR122 inh	GSIS activator
CCN(C(=O)COC(=O)/C=C/c1ccc2c(c1)OCO2)c1c(N)n(Cc2ccccc2)c(=O)[nH]c1=O	–	–	164	–	–	–
Cc1ccc(S(=O)(=O)N(CC(=O)NCCC2=CCCCC2)Cc2ccccc2)cc1	104.4	–	–	–	–	·
COc1ccc2c3c(n(C)c2c1)[C@@H](CO)N(C(=O)C1CC1)CC31CCN(CC2CCCC2)CC1	·	·	·	·	·	–
COc1ccc(Br)cc1C(=O)Nc1cccc(C)c1	·	–	–	·	–	51.5
CCOC(=O)N(C)C[C@@H]1OCc2cn(nn2)CCCC(=O)N([C@H](C)CO)C[C@H]1C	57	·	·	–	–	–
O=C(CN1C(=O)S/C(=C\c2ccc(O)cc2)C1=O)c1ccccc1	–	–	–	·	·	–
CO[C@@H]1CN(C)C(=O)c2cc(NC(=O)NC(C)C)ccc2OC[C@@H](C)N(CCC(F)(F)F)C[C@H]1C	–	·	·	–	–	–
CO[C@@H]1CN(C)C(=O)c2ccc(NC(=O)NC(C)C)cc2OC[C@H](C)NC[C@@H]1C	–	·	·	81.9	–	–
N#C/C(=C(/O)COC(=O)c1ccc(Cl)c(S(=O)(=O)N2CCOCC2)c1)c1nc2ccccc2[nH]1	–	–	–	·	·	–
O=C(CC1C(=O)NCCN1Cc1cccc(F)c1)NC1CCC1 (configuration not stated)	–	–	–	–	–	–
COc1cccc(-c2cnc3c(c2)C(=O)N([C@@H](C)CO)C[C@H](C)[C@H](CN(C)C(=O)Nc2ccccc2F)O3)c1	–	·	·	–	–	–
C[C@H](CO)N1C[C@H](C)[C@H](CN(C)S(=O)(=O)c2ccc(F)cc2)Oc2ccc(NS(=O)(=O)c3ccccc3)cc2CC1=O	85.6[16.7 µM]	·	·	–	–	–
CC(=O)c1ccc(S(=O)(=O)Nc2ccc(-n3cnnn3)cc2)cc1	–	–	–	–	–	–
CN(C)CCCN(C(=O)CCc1ccccc1)c1nc2c(F)cccc2s1	·	–	–	–	–	–
CCN(CC)C(=O)c1ccc2c(=O)n(Cc3ccc4c(c3)OCO4)c(=S)[nH]c2c1	–	–	–	–	·	·
CCN(CC)c1nc2c(c(=O)[nH]c(=O)n2C)n1CCOc1ccccc1	–	58	–	–	–	–
CC(=O)c1cccc(NC2c3ncccc3C(=O)N2Cc2ccco2)c1 (configuration not stated)	·	–	–	–	–	49.8
CNC[C@H]1Oc2ncc(/C=C/c3ccccc3)cc2C(=O)N([C@@H](C)CO)C[C@H]1C	·	·	·	·	–	–
N#C/C(=C/c1ccc(Sc2nc3ccccc3[nH]2)o1)c1ccccc1F	73	–	–	·	·	–
Cc1noc(C)c1S(=O)(=O)N(C)C[C@@H]1Oc2ccc(NC(=O)Nc3cccc4ccccc34)cc2CC(=O)N([C@@H](C)CO)C[C@@H]1C	59.3[16.7 µM]	·	·	–	–	–
Cc1noc(C)c1CSc1nnnn1-c1ccc(Cl)cc1	·	–	–	–	–	·
O=C(NCc1ccc(F)cc1)C1C2C=CC3(CN(Cc4cccnc4)C(=O)C13)O2 (configuration not stated)	–	–	–	115.9	–	–
COc1ccc(OC2C(=O)N(Cc3ccc4c(c3)OCO4)C2c2cccs2)cc1 (configuration not stated)	68.1	–	–	–	–	–
Cc1cccc(C(=O)NC(=S)Nc2ccc3[nH]c(=O)[nH]c3c2)c1	–	–	–	·	·	–
C=C1C(=O)[C@]23C[C@H]1CCC2[C@]1(C)CCC[C@@](C)(C(=O)O)C1C[C@@H]3O (some centres not stated)	–	·	·	–	–	–
SMILES	HIV Env fusion	Rtt109 Vps75	dFosB activator	Cneo AK release	miR122 inh	GSIS activator
Cc1ccc(S(=O)(=O)N/N=C\c2cn(CC(N)=O)c3ccccc23)cc1C	–	–	–	–	·	–
COc1ccc(-c2cc(=O)oc3c(C)c(O)ccc23)cc1	72	–	–	–	·	–
Cc1ccc(S(=O)(=O)N(C)C[C@@H]2Oc3ccc(NS(=O)(=O)c4ccc(Cl)cc4)cc3CC(=O)N([C@@H](C)CO)C[C@@H]2C)cc1	–	·	·	100.0	–	–
CO[C@@H]1CN(C)C(=O)c2cc(NC(=O)C3CC3)ccc2OC[C@@H](C)N(C(=O)C2CCCCC2)C[C@H]1C	·	·	·	–	–	–
CCCN(CCC)c1ncnc2nc[nH]c12	61.8	–	–	–	–	–
COC(=O)Cc1ccc(NC(=O)c2ccc(C(C)(C)C)cc2)cc1	59	–	–	–	–	–
Cc1cc(=O)[nH]c(SCC(=O)Nc2nnc(CC(C)C)s2)n1	·	–	–	–	–	·
COc1ccc(C2=Nn3c(nnc3-c3ccccc3F)SC2)cc1OCC1CC1	–	–	–	–	–	79
Cc1noc(C)c1S(=O)(=O)Nc1ccc2c(c1)CC(=O)N([C@@H](C)CO)C[C@@H](C)[C@@H](CN(C)S(=O)(=O)c1cccs1)O2	–	·	·	105.8	–	–
CCCCc1ccc(NC(=O)COc2ccc(C(=O)Nc3ccccc3OCC)cc2)cc1	·	–	–	–	–	71
CCOc1ccc(/C=C2\SC(=S)N(NS(=O)(=O)c3ccccc3)C2=O)cc1OC	–	–	–	·	·	62
CCOC(=O)c1[nH]c2ccc(OC)cc2c1NC(=O)c1ccc2c(c1)OCO2	–	–	–	–	–	·
CN1CCN(S(=O)(=O)c2ccc3c4c(cccc24)C(=O)N3)CC1	–	–	–	–	–	–
Fc1ccc(CN2CCN(c3ncnc4scc(-c5ccc(F)cc5)c34)CC2)cc1	–	–	–	–	–	–
CSc1nc2c(c(=O)n1Cc1ccccc1)SC(C)C2 (configuration not stated)	·	–	–	–	–	44.8
Cc1noc(C)c1NC(=O)Nc1ccc2c(c1)C(=O)N([C@@H](C)CO)C[C@H](C)[C@H](CN(C)Cc1ccc3c(c1)OCO3)O2	·	·	·	–	–	–
COCC(=O)N1C[C@@H](C)[C@@H](OC)CN(C)C(=O)c2ccc(NC(=O)c3ccccc3)cc2OC[C@H]1C	·	·	·	–	–	–
CCOc1nc(Nc2ccccc2F)nc(OCC)n1	–	–	–	–	–	62
CN=c1scc(-c2ccccc2F)n1/N=C/c1ccc[nH]1	66.6	–	–	·	–	–
Cc1ccc(C(=O)Nc2nnc(CC(=O)N/N=C/c3ccc(O)c(O)c3)s2)cc1	–	–	–	–	·	–
O=C(C[C@H]1C=C[C@@H](NC(=O)CC2CC2)[C@H](CO)O1)NCc1ccccc1	·	·	·	·	·	–
O=C(O)C(Cc1ccc(O)cc1)N1C(=O)c2ccccc2C1=O (configuration not stated)	–	–	–	–	–	48
Cc1noc(C)c1S(=O)(=O)NC(=O)C1(C)CCN1C(=O)C1(c2ccc(Cl)cc2)CCC1 (configuration not stated)	–	·	·	–	–	55.3

Source: PubChem
